Experimental data from different studies.
Each line is one published result; the experiments were not run side by side.
Organism: Staphylococcus aureus
Effect on: microbial growth

SMILES	method	strain	time	notes	MIC
CC(=O)NC[C@H]1CN(c2ccc(N3CCOCC3)c(F)c2)C(=O)O1				clinical isolate	1.56 µg/mL
CC1(C)S[C@@H]2[C@H](NC(=O)COc3ccccc3)C(=O)N2[C@H]1C(=O)O		MRSA	18 h		> 128 µg/mL
Clc1cccc(NCc2ccc(Oc3ccccn3)cc2)c1					1.8 µg/mL
CC(C)Oc1c(NC(=O)c2ccc(NC(=O)[C@H](CC(N)=O)NC(=O)c3ccc(NC(=O)c4cc(C#N)cn4C)cc3)cc2)ccc(C(=O)Nc2ccc(C(=O)O)cc2)c1O		ATCC29213			64 µg/mL
Cc1ccc2nc(-c3cccc([N+](=O)[O-])c3)[nH]c2c1	broth dilution	ATCC29213 MSSA			64 µg/mL
O=C1NC(=S)N/C1=C\c1ccc(-c2ccc(N(c3ccccc3)c3ccccc3)cc2)c2ccccc12	broth dilution	ATCC25923			> 1000 µg/mL
O=C(Nc1ccc2c(c1)OC(F)(F)O2)c1ccc(Cl)c(C(F)(F)F)c1		NCTC8325			3 µM
C[C@@H](O)[C@H]1C(=O)N2C(C(=O)O)=C(S[C@@H]3CN[C@H](C(=O)N(C)C)C3)[C@H](C)[C@H]12	broth dilution	KCTC1621	16 h		8 µM
CCS(=O)(=O)c1cccc(-c2cc(C(=O)NC3CCN(C)CC3)c(C)c3[nH]c4ncc(C)cc4c23)c1		NCTC8325			> 30 µM
C/C=C(\C)c1cc(O)c(C)c(OC(=O)c2c(C)c(Cl)c(O)c(Cl)c2O)c1	broth dilution	MRSA			4 µg/mL
O=C(O)CN1C(=O)/C(=C/c2c3ccccc3c(-c3ccc(N(c4ccccc4)c4ccccc4)cc3)c3ccccc23)SC1=S	broth dilution	ATCC6538			> 1000 µg/mL
CC(=O)Nc1nc(C)c(-c2ccc(Cl)c(S(=O)(=O)NCCO)c2)s1		NCTC8325			> 30 µM
O=C(O)c1cn(C2CC2)c2cc(N3CCNCC3)c(F)cc2c1=O	broth dilution	ATCC11632	18 h		< 5 µg/mL
CC(C)Oc1c(NC(=O)c2ccc(NC(=O)[C@H](CC(N)=O)NC(=O)c3ccc(NC(=O)c4cccc(N)c4)cc3)cc2)ccc(C(=O)Nc2ccc(C(=O)O)cc2)c1O		ATCC29213			> 64 µg/mL
COc1c(C)c(OC)c(C(=O)/C=C/c2ccccc2)c(OC)c1C	broth dilution	ATCC25923			5000 µg/mL
Cc1ccc(C)n1-c1ccc(-c2nnc(-c3ccc(O)cc3)[nH]2)cc1	broth dilution	ATCC11632	18 h		8 µg/mL
CCCCCCC#Cc1cncc(-c2nnc(SCc3ccc(Cl)cc3)n2C2CC2)c1		MRSA		drug-resistant strain	≥ 20 µg/mL
Oc1cccc(-c2nc3ccccc3[nH]2)c1	broth dilution	ATCC29213 MSSA			64 µg/mL
O=C1NN=C(N=Cc2ccc(O)cc2O)C1=NNn1c(-c2ccccc2)nc2ccccc2c1=O	broth dilution		24 h		107 µM
OCCn1cc(-c2cnc3nnn(Cc4ccc5ncccc5c4)c3n2)cn1		NCTC8325			> 30 µM

SMILES	method	strain	time	notes	MIC
O=C(CCCCCC[P+](c1ccccc1)(c1ccccc1)c1ccccc1)Nc1cc(O)c(O)c(O)c1.[Br-]	broth dilution	ATCC43300 MRSA	18 h		32 µg/mL
CC[C@H]1OC(=O)[C@H](C)[C@@H](O[C@H]2C[C@@](C)(OC)[C@@H](O)[C@H](C)O2)[C@H](C)[C@@H](O[C@@H]2O[C@H](C)C[C@H](N(C)C)[C@H]2O)[C@](C)(O)C[C@@H](C)C(=O)[C@H](C)[C@@H](O)[C@]1(C)O		129		clinical isolate	> 100 µM
O=C1C=CC(=O)c2c1ccc1c2[nH]c2ccccc21		ATCC29213			4 µg/mL
Cc1cnc(Nc2ccc(OCCN3CCCC3)cc2)nc1Nc1cccc(S(=O)(=O)NC(C)(C)C)c1		NCTC8325			> 30 µM
C/C=C(\C)c1cc(O)c(C)c(OC(=O)c2c(C)cc(O)c(Cl)c2O)c1	broth dilution	16162			8 µg/mL
Cc1ccc2nc(-c3cc(Br)ccc3O)[nH]c2c1	broth dilution	ATCC29213 MSSA			64 µg/mL
Cc1nc(N)sc1-c1ccnc(Nc2ccc(N3CCOCC3)cc2)n1		NCTC8325			> 30 µM
CC1=NN(CNC(=O)c2ccccc2)C(=O)C1=NNn1c(-c2ccccc2)nc2ccccc2c1=O	broth dilution		24 h		51.9 µM
Oc1ccc(Br)cc1-c1nc2ccccc2[nH]1	broth dilution	ATCC29213 MSSA			64 µg/mL
COCCCNC(=N)c1ccc(NC(=O)c2ccc(C(=O)Nc3ccc(C(=N)NCCCOC)cc3)cc2)cc1					4 µg/mL
CNC(=O)c1ccc(NC(=O)Nc2ccc(Cl)c(C(F)(F)F)c2)cc1		NCTC8325	24 h		30 µM
Cc1cc(Cl)cc2sc(N(CCCn3ccnc3)C(=O)c3ccc[nH]3)nc12		ATCC25923			1.3 µM
C/C=C(\C)c1cc(OC(=O)c2c(O)c(C)c(O)c(Cl)c2/C(C)=C/C)c(C)c(O)c1C(=O)O	broth dilution	16339			64 µg/mL
O=C1NC(=S)S/C1=C\c1ccc(-c2ccc(N(c3ccccc3)c3ccccc3)cc2)cc1	broth dilution	ATCC25923			250 µg/mL
Cc1ccc2nc(-c3ccc(F)cc3)n(Cc3ccccc3)c2c1	broth dilution	ATCC29213 MSSA			64 µg/mL
O=C(O)CN1C(=O)/C(=C/c2ccc(-c3ccc(N(c4ccccc4)c4ccccc4)cc3)cc2)SC1=S	broth dilution	ATCC25923			3.9 µg/mL
CN1CCN(CCOc2cc(OC3CCOCC3)c3c(Nc4c(Cl)ccc5c4OCO5)ncnc3c2)CC1		NCTC8325			> 30 µM
COc1cccc(OC)c1C(=O)N[C@@H]1C(=O)N2[C@@H]1SC(C)(C)[C@@H]2C(=O)O	broth dilution	25923			3.13 µM
Cc1cccc(NCc2ccc(Oc3ccccn3)cc2)c1					> 6.2 µg/mL
CN[C@H](CC(C)C)C(=O)N[C@H]1C(=O)N[C@@H](CC(N)=O)C(=O)N[C@H]2C(=O)N[C@H]3C(=O)N[C@H](C(=O)N[C@H](C(=O)O)c4cc(O)cc(O)c4-c4cc3ccc4O)[C@H](O)c3ccc(c(Cl)c3)Oc3cc2cc(c3O[C@@H]2O[C@H](CO)[C@@H](O)[C@H](O)[C@H]2O[C@H]2C[C@](C)(N)[C@H](O)[C@H](C)O2)Oc2ccc(cc2Cl)[C@H]1O	broth dilution	6917			1 µg/mL

SMILES	method	strain	time	notes	MIC
COc1c(C)c(OS(=O)(=O)c2ccc3ccccc3c2)c(C)c(O)c1C(=O)/C=C/c1ccccc1	broth dilution	ATCC25923			2500 µg/mL
Cc1cc(C)cc(NC(=O)CN(C)S(=O)(=O)c2ccc3[nH]c4c(c3c2)CCCC4)c1					> 128 µg/mL
CC1(C)S[C@@H]2[C@H](NC(=O)[C@H](N)c3ccccc3)C(=O)N2[C@H]1C(=O)O	broth dilution	MRSA			32 µg/mL
Cc1ccc2nc(-c3cccnc3)[nH]c2c1	broth dilution	ATCC29213 MSSA			64 µg/mL
O=C(CCc1ccc(O)c(O)c1)NCCCCCCCC[P+](c1ccccc1)(c1ccccc1)c1ccccc1.[Br-]	broth dilution	ATCC43300 MRSA	18 h		> 32 µg/mL
CC(C)Oc1c(NC(=O)c2ccc(NC(=O)[C@H](CC(N)=O)NC(=O)c3ccc(NC(=O)Cc4ccc(C#N)cc4)cc3)cc2)ccc(C(=O)Nc2ccc(C(=O)O)cc2)c1O		ATCC29213			> 64 µg/mL
CCOC(=O)/C(C#N)=C(\O)c1ccc(NC(=O)c2cccs2)cc1					> 128 µg/mL
Clc1ccc(-c2nc3ccccc3[nH]2)cc1	broth dilution	ATCC29213 MSSA			64 µg/mL
CO[C@H]1/C=C/O[C@@]2(C)Oc3c(C)c(O)c4c(O)c(c(/C=N/N5CCN(C)CC5)c(O)c4c3C2=O)NC(=O)/C(C)=C\C=C\[C@H](C)[C@H](O)[C@@H](C)[C@@H](O)[C@@H](C)[C@H](OC(C)=O)[C@@H]1C	broth dilution	ATCCBAA44			2 µg/mL
CN(C)c1ccc(-c2nc3ccccc3[nH]2)cc1	broth dilution	ATCC29213 MSSA			64 µg/mL
CC(C)Oc1c(NC(=O)c2ccc(NC(=O)[C@H](CC(N)=O)NC(=O)c3ccc(NC(=O)c4ccc(C#N)s4)cc3)cc2)ccc(C(=O)Nc2ccc(C(=O)O)cc2)c1O		ATCC29213			0.25 µg/mL
CC(=O)NC[C@H]1CN(c2ccc(N3CCOCC3)c(F)c2)C(=O)O1	broth dilution	MRSA NRS383 USA200		drug-resistant strain	2 µg/mL
CC(C)Oc1c(NC(=O)c2ccc(NC(=O)[C@H](CC(N)=O)NC(=O)c3ccc(NC(=O)c4ccccc4)cc3)cc2)ccc(C(=O)Nc2ccc(C(=O)O)cc2)c1O		ATCC29213			> 64 µg/mL
O=C1NC(=S)N/C1=C\c1ccc(-c2ccc(N(c3ccccc3)c3ccccc3)cc2)cc1	broth dilution	ATCC25923			> 1000 µg/mL
Cc1cc(C)cc(NC(=O)Nc2ccc(N3CCCCC3)cc2)c1					> 128 µg/mL
CSc1nc(Cl)cc(Sc2nnc(-c3cc(C(F)(F)F)cc(C(F)(F)F)c3)[nH]2)n1		83254			2.1 µM
CC(C)Oc1c(NC(=O)c2ccc(NC(=O)[C@H](CC(N)=O)NC(=O)c3ccc(NC(=O)c4ccc(C#N)cc4)cc3)cc2)ccc(C(=O)NC2CCNCC2)c1O		ATCC29213			> 64 µg/mL
CN[C@H](CC(C)C)C(=O)N[C@H]1C(=O)N[C@@H](CC(N)=O)C(=O)N[C@H]2C(=O)N[C@H]3C(=O)N[C@H](C(=O)N[C@H](C(=O)O)c4cc(O)cc(O)c4-c4cc3ccc4O)[C@H](O)c3ccc(c(Cl)c3)Oc3cc2cc(c3O[C@@H]2O[C@H](CO)[C@@H](O)[C@H](O)[C@H]2O[C@H]2C[C@](C)(N)[C@H](O)[C@H](C)O2)Oc2ccc(cc2Cl)[C@H]1O	broth dilution	ATCC43300			1.96 µg/mL
